Experimental data: ChEMBL document CHEMBL1134269, “Structure-affinity relationships of a unique nicotinic ligand: N(1)-dimethyl-N(4)-phenylpiperazinium iodide (DMPP)” (J Med Chem, 2001)

Assays:
[1] = biological target: Neuronal acetylcholine receptor; alpha4/beta2 (Rattus norvegicus, UniProt P09483+P12390); test: Binding affinity against nicotinic receptors from rat brain using [3H]cytisine as radioligand
Summary of the method: (§1)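 Rat brain homogenate membranes (15 mg wet tissue) in 50 mmol Tris-HCl, pH 7.4 at 2 °C, with NaCl, KCl, MgCl₂ and CaCl₂. Incubated 75 min at 2 °C with 2 nmol [³H]-cytisine. Separated by GF/C filtration. Nonspecific binding defined with […] (–)-nicotine bitartrate. Ki calculated by Cheng-Prusoff using Kd 1.5 nmol.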

[2] = Compound was evaluated for pKi; summary of the method: as §1
[3] = biological target: Neuronal acetylcholine receptor subunit alpha-7 (Rattus norvegicus, UniProt Q05941); test: compound was evaluated for pKi
Sequence of Neuronal acetylcholine receptor subunit alpha-7 (Q05941 whole entry): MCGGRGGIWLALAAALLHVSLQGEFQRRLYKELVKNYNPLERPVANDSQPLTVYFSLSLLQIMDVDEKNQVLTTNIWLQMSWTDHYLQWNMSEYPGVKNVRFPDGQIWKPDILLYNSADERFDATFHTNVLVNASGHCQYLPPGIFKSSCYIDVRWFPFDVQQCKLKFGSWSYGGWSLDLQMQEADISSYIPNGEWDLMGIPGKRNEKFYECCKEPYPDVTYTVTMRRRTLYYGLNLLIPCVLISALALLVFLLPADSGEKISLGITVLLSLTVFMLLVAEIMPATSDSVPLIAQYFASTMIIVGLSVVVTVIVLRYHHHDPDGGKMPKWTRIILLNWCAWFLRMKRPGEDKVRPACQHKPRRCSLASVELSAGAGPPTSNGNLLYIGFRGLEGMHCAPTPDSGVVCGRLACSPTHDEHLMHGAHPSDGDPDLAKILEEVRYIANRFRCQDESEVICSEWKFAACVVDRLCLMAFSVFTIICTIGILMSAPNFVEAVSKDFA

[4] = tested on: Mus musculus; test: Effect(%) respect to that of 5 ug/kg of morphine injected intracerebroventricularly; format: functional
Summary of the method: (§2)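 Mouse hot-plate test with compounds given icv. Minimum analgesic dose recorded; efficacy expressed relative to 5 μg morphine icv. Nicotinic origin of analgesia tested by reversal with mecamylamine 2 mg/kg i.p.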

[5] = tested on: Mus musculus; test: Minimal analgesic dose of compound injected intracerebroventricularly; format: functional; summary of the method: as §2

Sequence of Neuronal acetylcholine receptor; alpha4/beta2 (P09483 whole entry): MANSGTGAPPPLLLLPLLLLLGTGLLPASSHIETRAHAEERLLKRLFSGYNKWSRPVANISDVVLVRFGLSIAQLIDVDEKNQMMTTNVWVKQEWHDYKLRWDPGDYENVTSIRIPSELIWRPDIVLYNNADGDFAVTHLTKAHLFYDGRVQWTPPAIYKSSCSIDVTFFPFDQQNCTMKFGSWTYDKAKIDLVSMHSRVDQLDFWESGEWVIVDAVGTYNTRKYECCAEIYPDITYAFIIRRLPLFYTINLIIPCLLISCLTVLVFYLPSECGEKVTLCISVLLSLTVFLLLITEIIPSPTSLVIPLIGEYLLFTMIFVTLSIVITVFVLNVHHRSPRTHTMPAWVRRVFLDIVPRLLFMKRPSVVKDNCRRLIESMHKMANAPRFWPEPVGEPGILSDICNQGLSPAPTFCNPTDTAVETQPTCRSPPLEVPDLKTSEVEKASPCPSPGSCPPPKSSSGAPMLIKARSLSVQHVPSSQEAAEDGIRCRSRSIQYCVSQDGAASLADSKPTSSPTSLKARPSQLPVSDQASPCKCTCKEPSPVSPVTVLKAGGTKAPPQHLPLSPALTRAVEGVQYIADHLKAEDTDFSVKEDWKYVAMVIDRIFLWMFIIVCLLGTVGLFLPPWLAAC
Sequence of Neuronal acetylcholine receptor; alpha4/beta2 (P12390 whole entry): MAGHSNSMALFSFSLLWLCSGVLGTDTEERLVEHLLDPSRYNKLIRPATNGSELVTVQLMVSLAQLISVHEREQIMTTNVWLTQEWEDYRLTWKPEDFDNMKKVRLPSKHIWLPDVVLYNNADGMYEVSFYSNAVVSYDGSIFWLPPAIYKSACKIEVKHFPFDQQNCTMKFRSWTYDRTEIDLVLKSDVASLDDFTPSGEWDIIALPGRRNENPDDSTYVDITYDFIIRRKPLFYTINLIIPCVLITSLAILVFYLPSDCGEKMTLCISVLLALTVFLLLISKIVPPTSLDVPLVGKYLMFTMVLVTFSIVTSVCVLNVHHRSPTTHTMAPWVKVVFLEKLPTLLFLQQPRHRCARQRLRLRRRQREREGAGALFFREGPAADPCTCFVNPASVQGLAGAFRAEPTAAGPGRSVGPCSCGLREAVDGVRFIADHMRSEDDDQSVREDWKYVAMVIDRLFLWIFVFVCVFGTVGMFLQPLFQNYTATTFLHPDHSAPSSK

SMILES	Ki [1]	also measured
CN1CCC(c2ccccc2)CC1	> 10 µM	–
CN1CCN(c2ccc(F)cc2)CC1	> 10 µM	–
Cc1ccccc1N1CCN(C)CC1	> 10 µM	–
CN1CCN(c2cccc(N)c2)CC1	0.18 µM	Log Ki [2]: -6.74
CN1CCN(c2ccc(N)cc2)CC1	> 10 µM	–
CN1CCN(c2cccnn2)CC1.O=C(O)C(=O)O	0.386 µM	Log Ki [2]: -6.41
CC(=O)Oc1cccc(N2CCN(C)CC2)c1	0.8 µM	Ki [3]: 0.794 µM
CN1CCN(C2=CC(=O)CCC2)CC1	> 10 µM	–
CN1CC=C(c2ccccc2)CC1	> 10 µM	–
CN1CCN(c2cccc(C#N)c2)CC1	> 10 µM	–
CN1CCN(c2ccc(O)cc2)CC1	> 10 µM	–
CN1CCN(c2ccc3c(c2)OCO3)CC1	> 10 µM	–
c1cc2c(cc1N1CCNCC1)OCO2	> 10 µM	–
CN1CCN(c2ccc([N+](=O)[O-])cc2)CC1	> 10 µM	–
O=C(O)C(=O)O.c1cncc(N2CCNCC2)c1	0.09 µM	Efficacy [4]: 51.1%; M.A.D [5]: 50 µg/kg; Log Ki [2]: -7.05
CN1CCN(c2cccc(O)c2)CC1	> 10 µM	–

SMILES	Ki [1]	also measured
CC(=O)c1ccc(N2CCN(C)CC2)cc1	> 10 µM	–
Cc1cccc(N2CCN(C)CC2)c1	> 10 µM	–
c1cc(N2CCNCC2)ccn1	> 10 µM	–
O=[N+]([O-])c1cccc(N2CCNCC2)c1	> 10 µM	–
CN1CCN(c2cccc(Cl)c2)CC1	> 10 µM	–
CN1CCN(c2cccc(F)c2)CC1.O=C(O)C(=O)O	6.5 µM	Log Ki [2]: -5.19
CN1CC=C(c2cccnc2)CC1.Cl	–	Efficacy [4]: 36.5%; M.A.D [5]: 1 µg/kg
CC(=O)c1ccc(N2CCNCC2)cc1	> 10 µM	–
Fc1cccc(N2CCNCC2)c1	> 10 µM	–
Fc1ccc(N2CCNCC2)cc1	> 10 µM	–
CN1CCN(c2cccc(C(F)(F)F)c2)CC1	> 10 µM	–
FC(F)(F)c1cccc(N2CCNCC2)c1	> 10 µM	–
C[N+]1(C)CCN(c2ccc3c(c2)OCO3)CC1.[I-]	0.672 µM	Log Ki [2]: -6.17
CN1CCN(C2=CC(=O)CC2)CC1	> 10 µM	–
CC(=O)Nc1cccc(N2CCN(C)CC2)c1	> 10 µM	–
